Screening data from PubChem.
WT yeast gro inh: growth inhibition of WT yeast, mitochondrial fusion screen; mitochondrial fusion phenotypic screen, WT strain; inhibition, % at 10 µM; 2.1% of 190,000 active; in the data active = inhibition above about 58%; tested in S. cerevisiae
p47phox inh: blocks human p47phox regulatory protein of NADPH oxidases; 0.53% of 220,000 active; inhibition, % at 24.7 µM; AID 1274; p47phox/p22phox peptide binding, fluorescence polarization, 2 h;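 active = inhibition above about 30%, limit read from the data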;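 also: 0% = p47phox with labelled peptide and 100% = labelled peptide alone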
RBBP9 inhibitor: blocks human serine hydrolase RBBP9; recombinant RBBP9, FP-Rh probe fluorescence polarization; inhibition, % at 7.94 µM; 0.2% of 220,000 active;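 active = inhibition above the campaign mean of all tested compounds plus 3 SD, cut at about 14% in these data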;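 also: plate controls were DMSO wells with RBBP9 for no effect and wells lacking RBBP9 protein for full effect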
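Measured by – fluorescence polarization · Test system – RBBP9 protein · Input – 2.5 µM RBBP9 dispensing solution, before mixing · Measure – percent inhibition from mP, scaled between DMSO and no-protein wells · Benchmarks – DMSO-treated enzyme wells and wells lacking RBBP9 · Times – preincubation 30 min plus labeling 45 min at 25 °C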
Cl transport mod: KCC2 (human) Cl- transport modulation. KCC2 cells, thallium flux FluoZin-2 fluorescence. B-score of Tl+ flux slope (higher = more flux/activation; lower = inhibition) at 10 µM. 2.2% of 190,000 active;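 active = thallium flux slope and its plate-corrected score both differing from the plate sample mean at a set confidence after two filtering rounds, in either direction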;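 also: slope of fluorescence scaled to starting intensity during 10 to 20 s after thallium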
Target sequence (Q9H2X9 whole entry, looked up): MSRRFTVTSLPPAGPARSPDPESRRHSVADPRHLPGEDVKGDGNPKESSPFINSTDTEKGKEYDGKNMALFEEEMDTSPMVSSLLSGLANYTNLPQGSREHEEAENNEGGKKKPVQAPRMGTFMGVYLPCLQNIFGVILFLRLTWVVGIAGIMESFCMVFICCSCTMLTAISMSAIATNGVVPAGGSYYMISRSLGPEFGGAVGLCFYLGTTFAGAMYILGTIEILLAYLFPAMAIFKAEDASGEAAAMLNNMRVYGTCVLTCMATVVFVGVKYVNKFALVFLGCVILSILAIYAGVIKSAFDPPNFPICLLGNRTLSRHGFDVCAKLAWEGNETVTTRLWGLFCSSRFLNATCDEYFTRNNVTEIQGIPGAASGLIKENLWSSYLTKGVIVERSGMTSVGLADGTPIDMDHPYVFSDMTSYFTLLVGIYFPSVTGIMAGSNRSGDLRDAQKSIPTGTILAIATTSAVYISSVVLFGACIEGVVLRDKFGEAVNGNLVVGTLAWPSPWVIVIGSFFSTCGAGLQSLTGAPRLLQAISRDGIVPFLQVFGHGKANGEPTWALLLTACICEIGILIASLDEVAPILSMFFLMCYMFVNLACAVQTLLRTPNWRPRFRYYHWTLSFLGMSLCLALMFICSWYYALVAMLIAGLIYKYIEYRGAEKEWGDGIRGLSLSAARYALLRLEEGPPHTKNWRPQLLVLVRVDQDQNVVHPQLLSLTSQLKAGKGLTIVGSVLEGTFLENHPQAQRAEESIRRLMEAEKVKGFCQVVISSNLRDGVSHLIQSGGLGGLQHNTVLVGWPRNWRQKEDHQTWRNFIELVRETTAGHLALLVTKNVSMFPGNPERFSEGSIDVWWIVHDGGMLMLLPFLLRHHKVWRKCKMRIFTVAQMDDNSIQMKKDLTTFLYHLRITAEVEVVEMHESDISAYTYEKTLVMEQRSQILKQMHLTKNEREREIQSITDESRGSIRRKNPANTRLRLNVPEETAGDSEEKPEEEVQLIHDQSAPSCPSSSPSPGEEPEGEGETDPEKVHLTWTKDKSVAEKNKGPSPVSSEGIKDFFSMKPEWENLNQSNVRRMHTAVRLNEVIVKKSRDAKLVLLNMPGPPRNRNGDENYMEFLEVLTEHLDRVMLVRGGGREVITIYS
14-3-3 Bad PPI: disrupts binding of bovine 14-3-3 zeta to phospho-Bad peptide. AID 781. TR-FRET 14-3-3zeta/Dy647-pBad peptide displacement, 1 h. P63103. inhibition, % at 21.7 µM. 0.71% of 220,000 active;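 active = inhibition above about 70%, limit read from the data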;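 also: 0% = full 14-3-3 plus peptide FRET controls and 100% = background without 14-3-3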
ROMK mod: human ROMK K+ channel modulation, primary screen; P48048; Tet-inducible ROMK, thallium flux fluorescence; actives lie on both sides; B-score at 10 µM; 2% of 130,000 active; AID 1918;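 active = signal ratio slope over the read window, or its plate-corrected B-score, at least 3 SD from the plate mean, either direction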;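 also: B-score of the F/F0 ratio slope over 7 to 12 s after thallium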
KCC2 sec1: confirmation of human KCC2 transport modulators; shares compounds with Cl transport mod; 15% of 3,700 active; normalised thallium flux (F/F0 slope) at 10 µM; HEK293-KCC2, thallium flux, FluoZin2 fluorescence; hits give high values;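 active = thallium flux slope above the same plate's solvent-only control mean plus 3 SD; inconclusive = the two replicate wells disagree; inactive = no significant difference from solvent-only control wells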
KCC2 bumet counter: thallium flux despite bumetanide block in KCC2 cells, secondary assay 3; shares compounds with Cl transport mod; HEK293-KCC2 + bumetanide/ouabain, thallium flux FluoZin2; hits give high values; normalized thallium flux at 10 µM; 49% of 3,700 active; AID 1714;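 active = thallium entry rate above the same plate's blocked-transporter control wells by more than 3 SD; inconclusive = the two repeat wells disagree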;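 also: raw slope of fluorescence over initial fluorescence between 10 and 20 s after thallium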
KCC2 secondary2: KCC2 (human) modulation, second secondary assay. 23% of 3,700 active. HEK293-KCC2, thallium flux FluoZin2 fluorescence; actives lie on both sides; F/F0 rise rate, 10–20 s post-thallium. AID 1715. normalized thallium flux at 10 µM. shares compounds with Cl transport mod;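 active = thallium flux slope more than 3 SD above or below the plate's solvent-only control mean, mostly below; inconclusive = the two repeat wells disagreed; inactive = no significant shift from solvent-only controls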;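 also: raw slope with 0.1% DMSO as baseline and bumetanide as block control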
HEK counter1: counter-screen for KCC2 modulators: effect in parental HEK293 cells; shares compounds with Cl transport mod; thallium flux FluoZin2, ouabain; baseline-ratio fluorescence slope, 10–20 s after thallium; thallium flux rate (normalised fluorescence) at 10 µM; 46% of 3,700 active; AID 1716;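 active = thallium flux rate significantly above the same plate's solvent-only control wells, beyond their mean plus 3 SD; inconclusive = the two replicate wells gave conflicting results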
KCC2 retest ouab: confirmation of human KCC2 modulators with ouabain | raw Tl+ flux slope (below DMSO = inhibition, above = activation) at 10 µM | shares compounds with Cl transport mod | AID 1717 | 48% of 3,700 active | HEK293-KCC2, thallium flux FluoZin2 fluorescence; bidirectional: low = inhibitor, high = activator;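 active = thallium flux slope beyond 3 SD from same-plate DMSO control mean in most replicates, usually higher, sometimes lower; inconclusive = repeat tests gave conflicting results; inactive = no significant difference from controls in most replicates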;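 also: slope of initial-normalized fluorescence between seconds 10 and 20 after thallium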
HEK293 Tl flux2: acts in parental HEK cells, second KCC2 counter-screen; shares compounds with Cl transport mod; HEK293 parental, thallium flux FluoZin-2 fluorescence slope; AID 1718; thallium flux slope at 10 µM; 33% of 3,700 active;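 active = thallium flux slope above the same plate's solvent-control mean plus 3 SD in both duplicate wells; inconclusive = duplicate wells that disagreed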;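 also: run without ouabain in cells lacking the KCC2 cotransporter; slope of fluorescence scaled to its starting value between 10 and 20 s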
Starred values were filed as active, the others as inactive; ? = inconclusive; · = no result shown. Shown are actives, neighbours in structure and some others; about 5.8% of the full set was active somewhere.

SMILES	WT yeast gro inh	p47phox inh	RBBP9 inhibitor	Cl transport mod	14-3-3 Bad PPI	ROMK mod	KCC2 sec1	KCC2 bumet counter	KCC2 secondary2	HEK counter1	KCC2 retest ouab	HEK293 Tl flux2
O=S(=O)(Cc1noc(-c2ccccc2Cl)n1)c1ccccn1	·	2	-12	-0.93	-1	·	·	·	·	·	·	·
S=c1[nH]nc(CSCCOc2ccccc2)o1	·	1	-6	-2.3	-4	·	·	·	·	·	·	·
CN(C(=S)NC(=O)/C=C/c1ccc(F)cc1)C1CCCCC1	2	-10	3	12*	-2	-2	0.012	0.072*	0.033	0.019*	?	0.014*
C=CCNC(=S)Nc1cccc(N)c1	6	-13	-3	0.19	-11	1.2	·	·	·	·	·	·
COc1cc(OC)c(C2=NOC(C(=O)NCCc3ccccc3)C2)cc1Cl (stereo unspecified)	4	-4	6	·	-2	-0.75	0.0064	0.0043	0.026*	0.007	?	0.0098
CCCOc1ccc(N2C(=O)CC(N3CCC(c4nc5ccccc5o4)CC3)C2=O)cc1 (stereo unspecified)	1	-17	-7	-0.18	-12	-0.0058	·	·	·	·	·	·
Cc1noc(C)c1CN1C(=O)NC2(CCc3ccccc3C2)C1=O (stereo unspecified)	15	1	-8	0.12	-17	·	0.0097	0.0069	0.034	0.0074	0.022	0.01
Cc1c(C(=O)O)sc(=S)n1CCOc1ccccc1	4	-17	-2	·	-1	-0.53	0.0072	0.005	0.024*	0.0066	0.015*	0.01
C(=N\NC1=Nc2cccc3cccc1c23)/c1ccccn1	68*	-38	-7	-4.4*	-15	-0.016	?	0.005	0.027	0.0061	0.016*	0.0094
Cc1ccc(C(=O)N2CCCC2)cc1Br	8	92*	0	-3.1*	·	0.5	0.0096	?	0.034	0.0077	0.021	0.011
CCCC(=O)Nc1cc(C(=O)O)ccc1S(=O)(=O)c1ccc(Cl)cc1	-6	-4	-5	-0.32	-1	-0.44	·	·	·	·	·	·
C=CCn1c(SCc2ccc(C(=O)O)cc2)nc2sc(C)c(C)c2c1=O	·	-17	2	46*	-9	·	0.021*	0.053*	?	0.035*	0.05*	0.014*
CCOC(=O)c1sc(NNC(=O)c2ccc(F)cc2)nc1C	·	-5	6	11*	-5	0.56	0.015*	0.024*	0.038	?	0.03*	?
O=c1c2ccccc2[nH]c(=S)n1CCC1=CCCCC1	-9	-17	-10	38*	-12	0.18	?	0.082*	0.048*	0.032*	0.043*	0.026*
Cc1c(CCOC(=O)C23CC4CC(CC(C4)C2)C3)sc[n+]1Cc1ccccc1	-3	-7	-1	0.95	-5	·	·	·	·	·	·	·
O=C(COC(=O)c1ccc([N+](=O)[O-])s1)Nc1ccc(Cl)cn1	-14	-13	1	-1.2	-4	0.43	·	·	·	·	·	·
CCOC(=O)c1sc2nc(C)[nH]c(=S)c2c1C	6	-43	-5	200*	-15	·	0.054*	0.15*	0.052*	0.11*	0.12*	0.05*
NC(N)=Nc1nc2ccc(Cl)cc2c(=O)[nH]1	-4	-30	-4	0.066	-10	0.24	·	·	·	·	·	·
O=c1nc(Nc2cccc(Cl)c2)oc2cc(Cl)oc(=O)c12	·	-69	-20	-4.5*	2	·	0.0062	0.0048	0.029	0.0065	?	0.01
COCC(=O)Nc1cc(OC)ccc1OC	10	4	-2	·	9	·	0.01	?	0.035	?	0.023	?
CCN(c1cccc(C)c1)S(=O)(=O)c1cccc2nsnc12	6	-6	2	3.9*	-5	0	0.0058	?	0.027*	0.0059*	0.015*	0.009*
O=C(NC(=S)Nc1ccc(CN2CCOCC2)cc1)c1ccco1	·	-5	-6	11*	-2	·	?	0.034*	0.034	0.013*	0.039*	0.012*
Fc1ccc(/C=N/NC(=S)Nc2ccc(Cl)cc2Cl)cc1	·	-17	6	7.6*	-4	·	0.0099	0.018*	0.03	0.012*	0.029*	?
CCN(CC)S(=O)(=O)c1ccc(N2CCOCC2)c(NC(=O)c2ccccc2)c1	28	9	-5	2.1	3	0.96	·	·	·	·	·	·
O=C(NNC(=O)c1oc2ccccc2c1-n1cccc1)c1ccco1	-2	0	-4	·	-5	0.46	0.0074	0.024*	0.04*	0.019*	0.03*	0.019*
SMILES	WT yeast gro inh	p47phox inh	RBBP9 inhibitor	Cl transport mod	14-3-3 Bad PPI	ROMK mod	KCC2 sec1	KCC2 bumet counter	KCC2 secondary2	HEK counter1	KCC2 retest ouab	HEK293 Tl flux2
Cc1[nH]n(-c2ccccc2)c(=O)c1/C=N/N1C(=O)c2cccc3cccc(c23)C1=O	4	4	2	24*	-26	0.22	?	0.02*	0.045*	0.017*	0.032*	0.017*
O=C(NCCCCc1ccccc1)C1CC(c2ccccc2[N+](=O)[O-])=NO1 (stereo unspecified)	-14	-14	-10	-6.4*	6	·	0.006	0.0046	0.021*	0.0074	0.013*	0.0092
OC(CNCc1ccc(Cl)cc1)C(F)(F)F (stereo unspecified)	7	-5	-15	0.45	-20	0.65	·	·	·	·	·	·
C/C(=N\OC(=O)c1c(-c2ccccc2Cl)noc1C)c1nccs1	9	1	5	·	2	1	·	·	·	·	·	·
CSc1nc(Cl)cc(N2CCOCC2)n1	14	-1	4	0.041	10	1	·	·	·	·	·	·
CCCCC(c1nnnn1Cc1ccco1)N1CCN(c2nc3ccccc3s2)CC1 (stereo unspecified)	13	-18	-8	-6.9*	-3	-0.66	0.0092	0.0063	?	0.0067	0.015*	0.011
NS(=O)(=O)c1ccc(N/N=C/c2cn(-c3ccccc3)nc2-c2cccs2)c([N+](=O)[O-])c1	25	9	2	0.5	-4	0.002	·	·	·	·	·	·
